Columns and labels:
[1] = test system: Rattus norvegicus; assay: Biodistribution in lungs of immature female rat after 3 hour administration of 3 micro Ci (111 kBq) in the absence of 60 microg estradiol; type: ADME, organism-based, Lung; conditions: in vivo
Procedure, shortened: (§1)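 Immature female Long Evans rats (21–24 days, 45–70 g), three to five per group, given 125I-labeled steroid (3 μCi, 111 kBq) by lateral tail vein without anesthesia. Vehicle: ethanol diluted in saline with 1% Tween-80, final ethanol 9%, 0.22 μm filtered. +E2 groups received 60 μg unlabeled estradiol co-injected. Killed under ether at set times; tissues KCl-washed, blotted, weighed, gamma counted; %ID/g, mean with SE.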

[2] = test system: Rattus norvegicus; assay: Biodistribution in muscle of immature female rat after 1 hr administration of 3 micro Ci (111 kBq) in the absence of 60 microg estradiol; type: ADME, organism-based, Muscle tissue; conditions: in vivo; procedure, shortened: as §1
[3] = test system: Rattus norvegicus; assay: Biodistribution in fat of immature female rat after 1 hr administration of 3 micro Ci (111 kBq) in the absence of 60 microg estradiol; type: ADME, organism-based, Adipose tissue; conditions: in vivo
Procedure, shortened: (§2)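 Immature female Long Evans rats (21–24 days, 45–70 g), unanesthetized in retention cages, given 3 µCi (111 kBq) 125I-labeled steroid i.v. via lateral tail vein. Vehicle was ethanol diluted in saline containing 1% Tween-80, giving 9% ethanol final. The blocking group received 60 µg unlabeled estradiol co-injected. Rats were killed under ether by axillary bleeding, and tissues were KCl-washed and gamma-counted. Data are %ID/g, mean ± SE, n=3–5.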

[4] = test system: Rattus norvegicus; assay: Biodistribution in liver of immature female rat after 3 hour administration of 3 micro Ci (111 kBq) in the absence of 60 microg estradiol; type: ADME, organism-based; conditions: in vivo; procedure, shortened: as §2
[5] = test system: Rattus norvegicus; assay: Biodistribution in uterus of immature female rat after 3 hour administration of 3 micro Ci (111 kBq) in the absence of 60 microg estradiol; type: ADME, organism-based; conditions: in vivo
Procedure, shortened: (§3)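 Immature female Long Evans rats (21–24 days, 45–70 g), 3–5 per group, unanesthetized in retention cages, given 3 μCi (111 kBq) 125I-labeled steroid by lateral tail vein. Vehicle: ethanol diluted with saline containing 1% Tween-80, final ethanol 9%. +E2 group co-injected 60 μg unlabeled estradiol (1 h only). Killed under ether; tissues KCl-washed, weighed, gamma-counted. Output: %ID/g (mean, SE) and uterus to blood or nontarget (muscle, spleen, lungs) ratios.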

[6] = test system: Rattus norvegicus; assay: Biodistribution in thyroid of immature female rat after 1 hr administration of 3 micro Ci (111 kBq) in the presence of (+E2); type: ADME, organism-based, Thyroid gland; conditions: in vivo; procedure, shortened: as §1
[7] = biological target: Estrogen receptor (Mus musculus) (UniProt O08537+P19785); assay: Relative binding affinity (RBA) against murine cytoplasmic estrogen receptor incubated at 0-4 degree Celsius for 18 hours; type: protein assay
Sequence of Estrogen receptor (Mus musculus) (O08537 whole entry, looked up): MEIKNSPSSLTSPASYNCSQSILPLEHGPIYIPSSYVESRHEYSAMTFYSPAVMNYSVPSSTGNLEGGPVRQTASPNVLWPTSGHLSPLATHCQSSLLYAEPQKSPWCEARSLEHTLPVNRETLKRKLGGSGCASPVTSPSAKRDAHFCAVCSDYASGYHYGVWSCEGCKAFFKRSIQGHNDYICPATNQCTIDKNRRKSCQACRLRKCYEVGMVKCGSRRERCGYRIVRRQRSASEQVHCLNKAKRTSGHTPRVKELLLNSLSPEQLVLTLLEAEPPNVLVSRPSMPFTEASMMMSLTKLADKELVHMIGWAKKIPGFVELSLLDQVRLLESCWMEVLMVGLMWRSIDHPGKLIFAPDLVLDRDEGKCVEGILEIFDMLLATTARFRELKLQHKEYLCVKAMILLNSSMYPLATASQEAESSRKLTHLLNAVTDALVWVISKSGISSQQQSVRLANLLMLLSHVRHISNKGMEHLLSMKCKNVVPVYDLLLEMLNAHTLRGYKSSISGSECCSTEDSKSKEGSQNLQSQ
Sequence of Estrogen receptor (Mus musculus) (P19785 whole entry, looked up): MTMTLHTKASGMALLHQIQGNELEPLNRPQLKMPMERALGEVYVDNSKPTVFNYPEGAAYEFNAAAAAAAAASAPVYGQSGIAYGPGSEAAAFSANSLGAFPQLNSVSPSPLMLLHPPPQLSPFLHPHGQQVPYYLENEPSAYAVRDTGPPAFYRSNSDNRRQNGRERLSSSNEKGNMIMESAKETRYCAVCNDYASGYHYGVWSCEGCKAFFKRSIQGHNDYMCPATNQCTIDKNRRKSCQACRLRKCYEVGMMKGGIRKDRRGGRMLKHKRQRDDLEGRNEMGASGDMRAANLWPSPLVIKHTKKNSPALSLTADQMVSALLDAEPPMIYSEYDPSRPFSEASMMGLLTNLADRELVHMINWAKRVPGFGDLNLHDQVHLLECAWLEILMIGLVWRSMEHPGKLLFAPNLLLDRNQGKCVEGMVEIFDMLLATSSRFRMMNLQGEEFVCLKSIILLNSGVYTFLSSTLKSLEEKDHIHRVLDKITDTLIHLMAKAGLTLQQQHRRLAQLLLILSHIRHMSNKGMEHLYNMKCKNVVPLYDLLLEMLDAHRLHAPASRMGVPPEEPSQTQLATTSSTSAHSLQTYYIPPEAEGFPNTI
Procedure, shortened: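 Competitive binding on murine uterine cytoplasmic extract with 20 nM [3H]estradiol and competitor steroids at 2 nM–20 μM, incubated 18 h at 0–4 °C. RBA = 100 × ratio of […] concentration giving 50% competition for specific binding. Mean of three experiments with SD.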

[8] = test system: Rattus norvegicus; assay: Biodistribution in thyroid of immature female rat after 1 hr administration of 3 micro Ci (111 kBq) in the absence of 60 microg estradiol; type: ADME, organism-based, Thyroid gland; conditions: in vivo; procedure, shortened: as §1
[9] = test system: Rattus norvegicus; assay: Biodistribution in uterus / blood of immature female rat after 5 hour administration of 3 micro Ci (111 kBq) in the absence of 60 microg estradiol; type: ADME, organism-based; conditions: in vivo
Procedure, shortened: (§4)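 Same in vivo procedure: immature female Long Evans rats (21–24 days), three to five per group, 3 μCi (111 kBq) tracer i.v. via tail vein in 9% ethanol/saline/1% Tween-80, ± 60 μg estradiol co-injected at 1 h. Uterus %ID/g (gamma counting) divided by blood, or by nontarget organ (muscle, spleen, lungs), %ID/g to give ratios.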

[10] = test system: Rattus norvegicus; assay: Biodistribution in fat of immature female rat after 5 hour administration of 3 micro Ci (111 kBq) in the absence of 60 microg estradiol; type: ADME, organism-based, Adipose tissue; conditions: in vivo; procedure, shortened: as §2
[11] = test system: Rattus norvegicus; assay: Biodistribution in kidney of immature female rat after 1 hr administration of 3 micro Ci (111 kBq) in the presence of (+E2); type: ADME, organism-based; conditions: in vivo; procedure, shortened: as §2
[12] = test system: Rattus norvegicus; assay: Biodistribution in spleen of immature female rat after 1 hr administration of 3 micro Ci (111 kBq) in the absence of 60 microg estradiol; type: ADME, organism-based; conditions: in vivo; procedure, shortened: as §1
[13] = test system: Rattus norvegicus; assay: Biodistribution in lungs of immature female rat after 12 hour administration of 3 micro Ci (111 kBq) in the absence of 60 microg estradiol; type: ADME, organism-based, Lung; conditions: in vivo; procedure, shortened: as §1
[14] = test system: Rattus norvegicus; assay: Biodistribution in fat of immature female rat after 3 hour administration of 3 micro Ci (111 kBq) in the absence of 60 microg estradiol; type: ADME, organism-based, Adipose tissue; conditions: in vivo; procedure, shortened: as §2
[15] = test system: Rattus norvegicus; assay: Biodistribution in uterus of immature female rat after 1 hr administration of 3 micro Ci (111 kBq) in the absence of 60 microg estradiol; type: ADME, organism-based; conditions: in vivo; procedure, shortened: as §3
[16] = test system: Rattus norvegicus; assay: Biodistribution in uterus of immature female rat after 5 hour administration of 3 micro Ci (111 kBq) in the absence of 60 microg estradiol; type: ADME, organism-based; conditions: in vivo; procedure, shortened: as §3
[17] = test system: Rattus norvegicus; assay: Biodistribution in lungs of immature female rat after 1 hr administration of 3 micro Ci (111 kBq) in the absence of 60 microg estradiol; type: ADME, organism-based, Lung; conditions: in vivo; procedure, shortened: as §2
[18] = test system: Rattus norvegicus; assay: Biodistribution in muscle of immature female rat after 12 hour administration of 3 micro Ci (111 kBq) in the absence of 60 microg estradiol; type: ADME, organism-based, Muscle tissue; conditions: in vivo; procedure, shortened: as §1
[19] = test system: Rattus norvegicus; assay: Biodistribution in liver of immature female rat after 1 hr administration of 3 micro Ci (111 kBq) in the absence of 60 microg estradiol; type: ADME, organism-based; conditions: in vivo; procedure, shortened: as §2
[20] = test system: Rattus norvegicus; assay: Biodistribution in kidney of immature female rat after 12 hour administration of 3 micro Ci (111 kBq) in the absence of 60 microg estradiol; type: ADME, organism-based; conditions: in vivo; procedure, shortened: as §2
[21] = test system: Rattus norvegicus; assay: Biodistribution in lungs of immature female rat after 1 hr administration of 3 micro Ci (111 kBq) in the presence of (+E2); type: ADME, organism-based, Lung; conditions: in vivo; procedure, shortened: as §2
[22] = test system: Rattus norvegicus; assay: Biodistribution in muscle of immature female rat after 3 hour administration of 3 micro Ci (111 kBq) in the absence of 60 microg estradiol; type: ADME, organism-based, Muscle tissue; conditions: in vivo; procedure, shortened: as §1
[23] = test system: Rattus norvegicus; assay: Biodistribution in kidney of immature female rat after 3 hour administration of 3 micro Ci (111 kBq) in the absence of 60 microg estradiol; type: ADME, organism-based; conditions: in vivo; procedure, shortened: as §2
[24] = test system: Rattus norvegicus; assay: Biodistribution in muscle of immature female rat after 1 hr administration of 3 micro Ci (111 kBq) in the presence of (+E2); type: ADME, organism-based, Muscle tissue; conditions: in vivo; procedure, shortened: as §1
[25] = test system: Rattus norvegicus; assay: Biodistribution in blood of immature female rat after 3 hour administration of 3 micro Ci (111 kBq) in the absence of 60 microg estradiol; type: ADME, organism-based; conditions: in vivo; procedure, shortened: as §2
[26] = test system: Rattus norvegicus; assay: Biodistribution in uterus / blood of immature female rat after 3 hour administration of 3 micro Ci (111 kBq) in the absence of 60 microg estradiol; type: ADME, organism-based; conditions: in vivo; procedure, shortened: as §4
[27] = test system: Rattus norvegicus; assay: Biodistribution in uterus / spleen, muscle, lungs of immature female rat after 1 hr administration of 3 micro Ci (111 kBq) in the absence of 60 microg estradiol; type: ADME, organism-based; conditions: in vivo; procedure, shortened: as §4
[28] = test system: Rattus norvegicus; assay: Biodistribution in uterus / blood of immature female rat after 1 hr administration of 3 micro Ci (111 kBq) in the absence of 60 microg estradiol; type: ADME, organism-based; conditions: in vivo; procedure, shortened: as §4
[29] = test system: Rattus norvegicus; assay: Biodistribution in blood of immature female rat after 1 hr administration of 3 micro Ci (111 kBq) in the absence of 60 microg estradiol; type: ADME, organism-based; conditions: in vivo; procedure, shortened: as §2
[30] = test system: Rattus norvegicus; assay: Biodistribution in blood of immature female rat after 12 hour administration of 3 micro Ci (111 kBq) in the absence of 60 microg estradiol; type: ADME, organism-based; conditions: in vivo; procedure, shortened: as §2

| ID/g [1] [%] | ID/g [2] [%] | ID/g [3] [%] | ID/g [4] [%] | ID/g [5] [%] | ID/g [6] [%] | RBA [7] | ID/g [8] [%] | uterus to blood ratio [9] [%] | ID/g [10] [%] | ID/g [11] [%] | ID/g [12] [%] | ID/g [13] [%] | ID/g [14] [%] | ID/g [15] [%] | ID/g [16] [%] | ID/g [17] [%] | ID/g [18] [%] | ID/g [19] [%] | ID/g [20] [%] | Structure (SMILES) | further results |
| --- | --- | --- | --- | --- | --- | --- | --- | --- | --- | --- | --- | --- | --- | --- | --- | --- | --- | --- | --- | --- | --- |
| 0.46 | 0.45 | 1.3 | 1.18 | 4.11 | 98 | 36.8 | 145 | 10.01 | 1.7 | 0.79 | 1.16 | 0.24 | 1.42 | 3.55 | 4.39 | 0.71 | 0.16 | 1.35 | 0.29 | C[C@@H]1Cc2c(ccc(O)c2F)[C@H]2CC[C@@]3(C)[C@@H](CC[C@@]3(O)/C=C\I)[C@H]12 | ID/g [21]: 0.67%; ID/g [22]: 0.28%; ID/g [23]: 0.85%; ID/g [24]: 0.44%; ID/g [25]: 0.39%; uterus to blood %ID/g ratio (unitless) [26]: 10.6%; ID/g [27]: 5.41%; uterus-to-blood ratio of %ID/g [28]: 8.35%; ID/g [29]: 0.44%; ID/g [30]: 0.21% |
| 0.39 | 0.57 | 2.19 | 1.76 | 5.44 | 36.11 | 53.7 | 39 | 12.09 | 1.13 | 0.65 | 0.55 | 0.12 | 2.21 | 4.41 | 3.67 | 0.81 | 0.05 | 2.25 | 0.14 | C[C@]12CC[C@@H]3c4cc(F)c(O)cc4CC[C@H]3[C@@H]1CC[C@@]2(O)/C=C\I | ID/g [21]: 0.75%; ID/g [22]: 0.28%; ID/g [23]: 0.53%; ID/g [24]: 2.16%; ID/g [25]: 0.42%; uterus to blood %ID/g ratio (unitless) [26]: 12.98%; uterus-to-nontarget tissue uptake ratio [27]: 7.32%; uterus-to-blood ratio of %ID/g [28]: 7.34%; ID/g [29]: 0.61%; ID/g [30]: 0.17% |

From ChEMBL document CHEMBL1126849, “Synthesis of A-ring fluorinated derivatives of (17 alpha,20E/Z)-[125I]iodovinylestradiols: effect on receptor binding and receptor-mediated target tissue uptake” (J Med Chem, 1993)
